# Experimental data gathered from unrelated publications.
# ABL1 E255K phosphorylated: Tyrosine-protein kinase ABL1, phosphorylated (ABL1, Homo sapiens, UniProt P00519, E255K)
Compound,target,test,conditions,measurement,value
[2H]c1cc(C)c(NC(=O)c2cnc(Nc3cc(N4CCCCC4)nc(C)n3)s2)c(Cl)c1,"Tyrosine-protein kinase ABL1 (ABL1, Homo sapiens, UniProt P00519)","enzyme activity, inhibitor",100 pM,inhibition,> 50%
CCCCC(=O)Nc1ccc(-c2ccc3ncn(CCC)c(=O)c3c2)cn1,"Tyrosine-protein kinase ABL1, non-phosphorylated (ABL1, Homo sapiens, UniProt P00519)","binding, competition with immobilised ligand",0.5 µM,remaining binding,85%
C[C@H]1CC[C@H](n2c3cnccc3c3cnc(Nc4ccc5c(n4)CCN(C(=O)CO)C5)nc32)CC1,ABL1 E255K phosphorylated,"binding, competition with immobilised ligand",1 µM,remaining binding,77%
N#Cc1ccc(NC(=O)Nc2ccccc2)cc1,"Tyrosine-protein kinase ABL1, phosphorylated (ABL1, Homo sapiens, UniProt P00519, T315I)","cell-free assay, competition with immobilised ligand",25 µM,remaining binding,100%
CC#CC(=O)N1CCC[C@H]1c1nc(-c2ccc(C(=O)Nc3ccccn3)cc2)c2c(N)nccn12,"Tyrosine-protein kinase ABL1, phosphorylated (ABL1, Homo sapiens, UniProt P00519, Y253F)","enzyme activity, inhibitor",1 µM,inhibition,22%
CN1CCN(C(=O)c2ccc(NC(=O)Nc3ccc(N(C)c4ccnc(Nc5ccc(CS(C)(=O)=O)cc5)n4)cc3)cc2)CC1,ABL1 E255K phosphorylated,"binding, competition with immobilised ligand",1 µM,remaining binding,38%
C=CC(=O)N1CCC([C@@H]2CCNc3c(C(N)=O)c(-c4ccc(Oc5ccccc5)cc4)nn32)CC1,"Tyrosine-protein kinase ABL1, non-phosphorylated (ABL1, Homo sapiens, UniProt P00519, H396P)","enzyme activity, inhibitor",1 µM,inhibition,5%
COc1ccc2oc(-c3ccc4nc(N)oc4c3)c/c(=N\c3ccccc3NC(=O)CCN)c2c1,"Tyrosine-protein kinase ABL1 (ABL1, Homo sapiens, UniProt P00519, T315I)",cell-free assay,1 µM,remaining signal,103%
Cc1ccc(NC(=O)c2ccnc(C(F)(F)F)c2)cc1-c1cc(OCCO)nc(N2CCOCC2)c1,"Tyrosine-protein kinase ABL1 (ABL1, Homo sapiens, UniProt P00519, M351T)",binding,1 µM,remaining binding,100%
C1=C/COCc2cc(ccc2OCCN2CCCC2)Nc2nccc(n2)-c2cccc(c2)COC/1,"Tyrosine-protein kinase ABL1, phosphorylated (ABL1, Homo sapiens, UniProt P00519)",binding,0.1 µM,remaining binding,27%
CO[C@@H]1[C@H](N(C)C(=O)c2ccccc2)C[C@H]2O[C@]1(C)n1c3ccccc3c3c4c(c5c6ccccc6n2c5c31)C(=O)NC4,"Tyrosine-protein kinase ABL1, non-phosphorylated (ABL1, Homo sapiens, UniProt P00519, Q252H)","enzyme activity, inhibitor",1 µM,inhibition,0%
